Measurements: ChEMBL document CHEMBL2177004, “Synthesis and SAR of b-annulated 1,4-dihydropyridines define cardiomyogenic compounds as novel inhibitors of TGFβ signaling” (J Med Chem, 2012)
Calls of active or inactive are those of the source. No cut-off for these calls is given here.

Experiments:
[1] = tested on: CGR8; assay: Inhibition of cardiogenesis in mouse CGR8 cells carrying Myh6-GFP compound treated at high concentration on days 3 to 5 measured on day 10 post differentiation by GFP reporter assay; format: functional, cell-based
How it was run: (§1)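 Differentiation used CGR8 mESCs carrying a Myh6 (α-MHC)-GFP reporter, seeded in LIF-free high-glucose DMEM with 10% FBS. Compound was given on days 3–5 of differentiation. α-MHC-GFP fluorescence was quantified by high-content imaging on day 10, and data were normalized.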

[2] = tested on: CGR8; assay: Promotion of cardiogenesis in mouse CGR8 cells carrying Myh6-GFP compound treated at 5 uM on days 3 to 5 measured on day 10 post differentiation by GFP reporter assay; format: functional, cell-based; how it was run: as §1
[3] = tested on: HEK-293T; assay: Inhibition of Activin receptor signaling in activin A-stimulated human HEK293T cells assessed as inhibition of SMAD activation at 2.5 uM after 2 to 22 hrs by dual Luciferase Assay; format: cell-based
How it was run: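 HEK-293T cells bulk co-transfected with an SBE-4–firefly luciferase reporter and a TK-driven Renilla plasmid for normalization, in DMEM with 2% FBS. After 12–14 h, cells were replated at 25,000/well in DMEM with 1% FBS and rested 2 h. Compound was then added with Activin A (10 ng/mL) for 20–22 h. Dual luciferase read-out was compared with DMSO, run in triplicate, with ≥2 independent experiments.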

[4] = tested on: CGR8; assay: Promotion of cardiogenesis in mouse CGR8 cells carrying Myh6-GFP compound treated at 1 to 5 uM on days 3 to 5 measured on day 10 post differentiation by GFP reporter assay; format: functional, cell-based; how it was run: as §1
[5] = tested on: J1 (Mus musculus); assay: Inhibition of mesoderm formation in mouse J1 cells carrying brachyury/T-GFP compound treated on day 1 measured on day 4 of differentiation by flow cytometry
[6] = Inhibition of calcium transients in mouse HL-1 cells after 10 mins using Fluo-4 by fluorescene assay; format: functional
How it was run: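 HL-1 murine atrial cells plated at 25,000/well on gelatin (0.02%)/fibronectin (5 μg/mL) in Claycomb medium with 10% FBS and 0.1 mM norepinephrine. Loaded with Hoechst 33342 and Fluo-4 for 30 min at 37 °C, then 30 min at room temperature. Washed with Tyrode's (pH 7.4); compound in Tyrode's 10 min at room temperature. 10 s videos at 33 frames/s; kinetic parameters from image analysis.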

[7] = target: TGF-beta receptor type-2 (Homo sapiens, UniProt P37173); assay: Inhibition of TGBR2 signaling in human HEK293T cells assessed as inhibition of SMAD activation after 2 to 22 hrs by dual Luciferase Assay; format: cell-based, HEK-293T
[8] = tested on: CGR8; assay: Promotion of cardiogenesis in mouse CGR8 cells carrying Myh6-GFP compound treated at 2.5 uM on days 3 to 5 measured on day 10 post differentiation by GFP reporter assay; format: functional, cell-based
How it was run: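 CGR8 mESCs carrying a Myh6 (α-MHC)-GFP reporter seeded in LIF-free high-glucose DMEM with 10% FBS to differentiate. Compound given on days 3–5; α-MHC-GFP fluorescence quantified by high-content imaging on day 10. Data normalized at lower concentrations.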

[9] = target: T1, Activin receptor type-1C (Homo sapiens) (UniProt Q8NER5); conditions: 2.5 uM
T1 sequence (whole entry): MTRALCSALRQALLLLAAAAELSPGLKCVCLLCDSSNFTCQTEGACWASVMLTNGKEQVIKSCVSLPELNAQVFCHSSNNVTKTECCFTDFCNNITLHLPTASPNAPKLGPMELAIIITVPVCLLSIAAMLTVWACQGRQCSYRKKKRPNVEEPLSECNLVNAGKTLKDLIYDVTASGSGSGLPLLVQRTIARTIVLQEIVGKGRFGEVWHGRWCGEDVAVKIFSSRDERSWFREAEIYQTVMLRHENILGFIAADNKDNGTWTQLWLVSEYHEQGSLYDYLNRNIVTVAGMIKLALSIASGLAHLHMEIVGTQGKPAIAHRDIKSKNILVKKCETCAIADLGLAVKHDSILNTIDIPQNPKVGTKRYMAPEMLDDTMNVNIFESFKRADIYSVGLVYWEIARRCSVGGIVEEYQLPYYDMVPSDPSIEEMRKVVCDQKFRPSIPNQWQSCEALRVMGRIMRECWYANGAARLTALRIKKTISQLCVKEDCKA

[10] = target: T2, Activin receptor type-1B (Homo sapiens) (UniProt P36896); conditions: 2.5 uM
T2 sequence (whole entry): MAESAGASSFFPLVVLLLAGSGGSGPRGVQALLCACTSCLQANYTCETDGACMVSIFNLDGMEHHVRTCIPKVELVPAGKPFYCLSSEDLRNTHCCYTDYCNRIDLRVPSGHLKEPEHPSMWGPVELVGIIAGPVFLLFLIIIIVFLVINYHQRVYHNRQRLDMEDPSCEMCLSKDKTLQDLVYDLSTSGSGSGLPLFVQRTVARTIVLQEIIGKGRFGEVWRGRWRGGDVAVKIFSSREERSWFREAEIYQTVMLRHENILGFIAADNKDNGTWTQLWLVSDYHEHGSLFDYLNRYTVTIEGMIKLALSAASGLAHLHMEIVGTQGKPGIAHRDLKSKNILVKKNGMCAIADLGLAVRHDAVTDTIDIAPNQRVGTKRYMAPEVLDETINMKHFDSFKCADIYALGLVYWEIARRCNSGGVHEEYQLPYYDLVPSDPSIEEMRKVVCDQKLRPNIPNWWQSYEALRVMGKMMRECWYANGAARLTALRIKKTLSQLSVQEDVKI

Sequence of TGF-beta receptor type-2 (P37173 whole entry): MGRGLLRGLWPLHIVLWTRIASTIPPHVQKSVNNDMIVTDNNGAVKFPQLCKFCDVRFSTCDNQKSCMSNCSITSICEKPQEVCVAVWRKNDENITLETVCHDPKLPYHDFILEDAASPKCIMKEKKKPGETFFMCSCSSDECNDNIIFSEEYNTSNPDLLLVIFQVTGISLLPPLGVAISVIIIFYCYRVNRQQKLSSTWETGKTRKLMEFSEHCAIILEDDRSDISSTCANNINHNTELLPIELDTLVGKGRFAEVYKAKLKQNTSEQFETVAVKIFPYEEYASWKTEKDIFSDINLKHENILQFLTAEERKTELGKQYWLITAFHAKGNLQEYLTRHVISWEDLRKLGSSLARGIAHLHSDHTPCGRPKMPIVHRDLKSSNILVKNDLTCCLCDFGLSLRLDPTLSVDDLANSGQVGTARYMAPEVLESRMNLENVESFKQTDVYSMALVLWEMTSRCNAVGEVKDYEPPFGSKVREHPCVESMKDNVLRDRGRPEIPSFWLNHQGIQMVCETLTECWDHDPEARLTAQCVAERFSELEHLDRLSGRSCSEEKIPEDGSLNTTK

Structure (SMILES)	inhibition [3]	inhibition [5]	inhibition (INH) [6]	further results
CCOC(=O)C1=C(C)NC2=C(C(=O)CC(C)(C)C2)C1c1ccc(-c2ccccc2)cc1 (stereo in doubt; (+)1) [listing 1 of 2 here]	49%	Active		inhibition [1]: Dose-dependent effect; Activity [2]: Active; Activity [4]: Active
CCOC(=O)C1=C(C)NC2=C(C(=O)CC(C)(C)C2)C1c1ccc(-c2ccccc2)cc1 (stereo in doubt; (-)1) [listing 1 of 2 here]	41%	Active		Activity [4]: Active
CCOC(=O)C1=C(C)NC2=C(C(=O)CC(C)(C)C2)C1c1ccc(-c2ccccc2)cc1 (racemic) [listing 1 of 2 here]	51%			
CCOC(=O)C1=C(C)NC2=C(C(=O)CC(C)(C)C2)C1c1ccc(-c2ccccc2)cc1 (stereo in doubt; (+)1) [listing 2 of 2 here]			44%	IC50 [7]: 460 nM
CCOC(=O)C1=C(C)NC2=C(C(=O)CC(C)(C)C2)C1c1ccc(-c2ccccc2)cc1 (stereo in doubt; (-)1) [listing 2 of 2 here]			87%	IC50 [7]: 6900 nM
COC(=O)C1=C(C)NC2=C(C(=O)CC(C)(C)C2)C1c1cccc(-c2ccc3[nH]ccc3c2)c1 (racemic)	24%			
COC(=O)C1=C(C)NC(C)=C(C(=O)OC)C1c1ccccc1[N+](=O)[O-] [NIFEDIPINE]			66%	
CCCC1CC(=O)C2=C(C1)NC(C)=C(C(=O)OC)C2c1ccc(-c2ccccc2)cc1 (single isomer, unassigned; (-)) [listing 1 of 2 here]			85%	
CCCC1CC(=O)C2=C(C1)NC(C)=C(C(=O)OC)C2c1ccc(-c2ccccc2)cc1 (single isomer, unassigned; (+)) [listing 1 of 2 here]			58%	
CCCC1CC(=O)C2=C(C1)NC(C)=C(C(=O)OC)C2c1ccc(-c2ccccc2)cc1 (single isomer, unassigned; (+)) [listing 2 of 2 here]		Active		Activity [8]: Active
COC(=O)C1=C(C)NC2=C(C(=O)CC(C)(C)C2)C1c1cccc(-c2ccc3[nH]ccc3c2)c1 (single isomer, unassigned; (-))	68%			
CCCC1CC(=O)C2=C(C1)NC(C)=C(C(=O)OC)C2c1ccc(-c2ccccc2)cc1 (single isomer, unassigned; (-)) [listing 2 of 2 here]		Active		Activity [8]: inactive
CCOC(=O)C1=C(C)NC2=C(C(=O)CC(C)(C)C2)C1c1ccc(-c2ccccc2)cc1 (racemic) [listing 2 of 2 here]				IC50 [7]: 850 nM
NC(=O)c1ccc(-c2nc(-c3ccccn3)c(-c3ccc4c(c3)OCO4)[nH]2)cc1				inhibition [9]: 99%; inhibition [10]: 99%
COC(=O)C1=C(C)NC2=C(C(=O)CC(C)(C)C2)C1c1cccc(-c2ccc3[nH]ccc3c2)c1 (single isomer, unassigned; (+))	55%	Active		
